A selection: hits, their analogues and other compounds. The true share with any hit is near 2.6%.
5-HT1A blocker: 5-HT1a (human) receptor antagonism | inhibition, % at 10 µM | CHO 5-HT1a Ga15 NFAT-bla reporter, antagonist mode | 62,000 tested, 0.68% active;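 active = inhibition above the mean of all tested compounds plus 3 SD, cut at about 43% in these data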;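 note: receptor stimulated by 5-CT agonist at 100 nM near EC80; beta-lactamase reporter measured by ratiometric fluorescence of a cleavable substrate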
E coli RNAP: blocks E. coli RNA polymerase transcription; AID 559; inhibition, %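 (tested at 10 µM)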; 62,000 tested, 0.2% active; fluorescence transcription assay; P0A8V2; in the data active = inhibition above about 20%;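 note: 0% = enzyme without compound and 100% = no enzyme blank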
5HT1a ag: activates the human 5-HT1a serotonin receptor. 65,000 tested, 0.56% active. P08908. AID 567. CHO 5-HT1a Ga15 NFAT-bla reporter, FRET ratio; 0% basal, 100% maximal reference agonist. activation, % at 10 µM;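 active = activation above the screen-wide mean activation plus 3 SD, cut at about 19% in these data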;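 note: 0% = DMSO wells and 100% = 5-CT at EC100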
S1P3 ag: S1P3 (human) receptor agonism; Q99500; activation, % at 4.5 µM; S1P3 NFAT-BLA reporter cells, FRET ratio; relative to 1 µM S1P, basal subtracted; AID 373; 60,000 tested, 0.1% active;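 active = activation above the screen-wide mean plus 3 SD, cut at about 4.5% in these data, passing the limit was not always enough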
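Benchmarks: high control 1 µM S1P / System: stable CHO line with human S1P3, Gα16, NFAT-BLA reporter / Dosing: single compound concentration, 4.5 µM final / Timing: 4 h compound at 37 °C, 2 h substrate at RT / Measured by: FRET β-lactamase substrate fluorescence, excitation 405 nm, 460/535 nm emission ratio, background-subtracted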
HTR1E antagonist: blocks the human 5-HT1E serotonin receptor; P28566; CHO 5-HT1E Ga15 NFAT-bla reporter, FRET, antagonist; inhibition, % at 6 µM; 65,000 tested, 0.99% active; AID 571;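 active = inhibition above a set limit, the mean inhibition across every tested compound plus 3 SD, cut at about 29% in these data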;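 note: signal is the 460 over 535 nm emission ratio of beta-lactamase substrate; 0% = agonist plus DMSO wells and 100% = wells without agonist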
Target sequence (P28566 whole entry, looked up): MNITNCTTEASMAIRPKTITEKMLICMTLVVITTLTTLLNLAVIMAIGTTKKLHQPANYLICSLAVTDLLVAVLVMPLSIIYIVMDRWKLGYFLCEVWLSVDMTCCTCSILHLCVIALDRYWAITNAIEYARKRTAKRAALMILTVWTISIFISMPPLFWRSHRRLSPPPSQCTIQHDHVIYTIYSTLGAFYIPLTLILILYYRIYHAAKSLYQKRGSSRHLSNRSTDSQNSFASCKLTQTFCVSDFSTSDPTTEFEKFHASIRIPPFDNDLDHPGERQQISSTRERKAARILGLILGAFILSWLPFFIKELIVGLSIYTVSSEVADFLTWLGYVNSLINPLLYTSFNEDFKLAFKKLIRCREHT
5HT1E ag: activates the human 5-HT1E serotonin receptor; P28566; CHO 5-HT1E Ga15 NFAT-bla reporter, FRET; 0% DMSO wells, 100% control agonist wells; activation, % at 6 µM; 65,000 tested, 0.69% active; AID 574;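 active = activation above a set limit, the screen-wide mean activation plus 3 SD, cut at about 8.5% in these data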;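 note: 100% = positive control agonist at 1 µM giving full maximal response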
The depositor's hits bear a star.

Screening O=S(=O)(c1ccccc1)N1CCN(c2nnnn2-c2ccccc2)CC1 returned 5-HT1A blocker -5.0, E coli RNAP 5.5, 5HT1a ag -1.9, HTR1E antagonist 3.9 and 5HT1E ag -0.3.
`CC(=O)C1=C(C)Nc2cc(C(F)(F)F)ccc2S1` gave 5-HT1A blocker 4.4, E coli RNAP 62.1*, 5HT1a ag -1.9, S1P3 ag -2.0, HTR1E antagonist -14.6 and 5HT1E ag 1.0.
For COc1cc(OC)cc(C(=O)NCC2CCCO2)c1 (centres undefined) the results were 5-HT1A blocker -5.2, E coli RNAP 10.9, 5HT1a ag -1.8, S1P3 ag 1.6, HTR1E antagonist -5.0 and 5HT1E ag -0.7.
`COc1ccc(N2CCN(CCNC(=O)C3CCN(S(=O)(=O)c4cccs4)CC3)CC2)cc1` gave 5-HT1A blocker -3.8, E coli RNAP 7.0, 5HT1a ag -0.3, S1P3 ag -1.7, HTR1E antagonist -3.5 and 5HT1E ag -0.7.
For COc1ccc(C2/C(=C(/O)c3ccc(C)cc3)C(=O)C(=O)N2C)cc1 (centres undefined) the results were 5-HT1A blocker 10.0, E coli RNAP 10.6, 5HT1a ag -1.4, S1P3 ag -1.3, HTR1E antagonist 0.8 and 5HT1E ag -0.3.
COc1cccc(OCCOCCNCCO)c1 was read as 5-HT1A blocker -0.1, E coli RNAP 1.5, 5HT1a ag 42.0*, S1P3 ag -0.6, HTR1E antagonist 1.9 and 5HT1E ag -0.1.
Screening COC(=O)c1cc(N2C(=O)C3C(C2=O)C2(C)C=CC3(C)O2)ccc1Cl (centres undefined) returned 5-HT1A blocker -2.5, E coli RNAP 6.9, 5HT1a ag 0.9, S1P3 ag 0.6, HTR1E antagonist 2.5 and 5HT1E ag -0.6.
`O=C(CSc1nnc(-c2cccs2)n1-c1ccccc1)c1ccc2c(c1)OCCO2` gave 5-HT1A blocker 1.1, E coli RNAP 1.4, 5HT1a ag -1.5, S1P3 ag -0.4, HTR1E antagonist -2.0 and 5HT1E ag 0.1.
For O=C(OCC(=O)N1CCN(C(=O)c2ccco2)CC1)c1cc(=O)c2ccccc2o1 the results were 5-HT1A blocker 6.7, E coli RNAP 2.9, 5HT1a ag -2.1, S1P3 ag 0.4, HTR1E antagonist -2.2 and 5HT1E ag 0.9.
For CCOc1cccc(-c2nnc3sc(-c4cc(OC)c(OC)cc4OC)nn23)c1 the results were 5-HT1A blocker -1.9, E coli RNAP 0.2, 5HT1a ag -5.5, S1P3 ag -1.6, HTR1E antagonist -5.7 and 5HT1E ag 1.7.
`O=C(CCN1CCCC1Cc1ccccc1)c1ccc2c(c1)OCCO2` (centres undefined) gave E coli RNAP 4.1, 5HT1a ag -0.8, S1P3 ag -4.7, HTR1E antagonist 16.1 and 5HT1E ag 8.9*.
For COc1ccc(-c2noc(CSc3nc4ccccc4c(=O)n3-c3ccccc3)n2)cc1OC the results were 5-HT1A blocker -5.6, E coli RNAP 8.1, 5HT1a ag 5.1, S1P3 ag -1.0, HTR1E antagonist 7.8 and 5HT1E ag 1.0.
`COc1ccc(NS(=O)(=O)c2cc(C)ccc2NC(=O)c2cc(C)oc2C)cc1` gave 5-HT1A blocker 63.3*, E coli RNAP -2.6, 5HT1a ag 0.1, S1P3 ag -1.4, HTR1E antagonist 60.8* and 5HT1E ag -0.4.
COc1cccc(C(c2nnnn2Cc2ccco2)N2CCN(c3cccc(C)c3C)CC2)c1OC (centres undefined) was read as 5-HT1A blocker 52.5*, E coli RNAP 9.4, 5HT1a ag 3.0, S1P3 ag -1.2, HTR1E antagonist -21.7 and 5HT1E ag 1.9.
O=C(CSc1nc2c(c(=O)n1-c1ccc(Cl)cc1)SCC2)N1CCOCC1 was read as 5-HT1A blocker -1.0, E coli RNAP 6.4, 5HT1a ag 1.3, S1P3 ag -1.0, HTR1E antagonist -16.3 and 5HT1E ag 1.1.
CN(C1CCCCC1)S(=O)(=O)Cc1ccccc1 was read as 5-HT1A blocker -3.3, E coli RNAP 4.0, 5HT1a ag -2.5, S1P3 ag -0.2, HTR1E antagonist 2.2 and 5HT1E ag 0.0.
`O=C(C1CN(S(=O)(=O)c2ccccc2)CCN1S(=O)(=O)c1ccccc1)N1CCCCCC1` (centres undefined) gave E coli RNAP -0.3.
COc1ccc(NC(=O)N2CCCC(c3nc(-c4ccc(C(C)C)cc4)no3)C2)cc1 (centres undefined) was read as 5-HT1A blocker 4.8, 5HT1a ag 2.6, S1P3 ag -1.5, HTR1E antagonist 4.8 and 5HT1E ag 0.7.
CCn1nnnc1SCC(=O)Nc1nnc(C(C)C)s1 was read as 5-HT1A blocker 2.0, E coli RNAP 4.3, 5HT1a ag -1.2, S1P3 ag -0.5, HTR1E antagonist 0.2 and 5HT1E ag 0.7.
`COc1ccc(N2CCN(C(=O)CSc3ncccc3-c3nc4ccccc4[nH]3)CC2)cc1` gave 5-HT1A blocker -9.9, E coli RNAP 0.7, 5HT1a ag -1.6, S1P3 ag -0.5, HTR1E antagonist -8.2 and 5HT1E ag 0.2.
CC(C)Cc1nnc(NC(=O)CSc2ncn[nH]2)s1 was read as 5-HT1A blocker -8.3, 5HT1a ag 112.0*, S1P3 ag 0.2, HTR1E antagonist 2.2 and 5HT1E ag 6.3.
CCn1c2ccccc2c2nc3ccccc3nc21 was read as 5-HT1A blocker -8.9, E coli RNAP 7.7, 5HT1a ag 0.8, S1P3 ag 0.6, HTR1E antagonist 32.2* and 5HT1E ag 0.4.
Screening COC(=O)c1cc2oc(C)cc2n1CC(=O)N(C)c1ccccc1 returned 5-HT1A blocker -5.5, E coli RNAP 4.4, 5HT1a ag -1.1, S1P3 ag -1.0, HTR1E antagonist -4.5 and 5HT1E ag 11.4*.
For CS(=O)(=O)N(CC(=O)N1CCCCCC1)c1ccccc1 the results were 5-HT1A blocker 11.6, E coli RNAP 6.0, 5HT1a ag -1.1, S1P3 ag -1.1, HTR1E antagonist -1.9 and 5HT1E ag 31.7*.
Cc1ccc(N=c2oc3cc(O)ccc3cc2C(N)=O)cc1 was read as 5-HT1A blocker -167.8, E coli RNAP -0.5, 5HT1a ag 71.3*, S1P3 ag 0.1, HTR1E antagonist -9.4 and 5HT1E ag 21.6*.
`CC(=O)c1sc(NC(=O)C2(F)C(F)(F)C(F)(F)C(F)(F)C(F)(F)C2(F)F)nc1C` gave 5-HT1A blocker 65.0*, E coli RNAP 8.9, 5HT1a ag 1.2, S1P3 ag -2.6, HTR1E antagonist 25.4 and 5HT1E ag 0.6.
`CN(C)CCCN1c2ccccc2Sc2ccc(C(F)(F)F)cc21` gave E coli RNAP 6.7, 5HT1a ag 1.8, S1P3 ag -2.4, HTR1E antagonist 17.2 and 5HT1E ag 11.7*.
